# Measurements from ChEMBL document CHEMBL4308856, “Novel 5-(quinuclidin-3-ylmethyl)-1,2,4-oxadiazoles to investigate the activation of the α7 nicotinic acetylcholine receptor subtype: Synthesis and electrophysiological evaluation” (Eur J Med Chem, 2018).
# Active and inactive are the calls of the source. No cut-off for these calls is given here.
# Experiments:
# Format in all cases: cell-based
# [1] = target: T1, Neuronal acetylcholine receptor subunit alpha-7 (Homo sapiens, UniProt P36544); test: Ratio of Silent agonist activity at human alpha7 nAChR expressed in Xenopus laevis oocytes assessed as increase in net charge in presence of type 2 PAM PNU-120596 relative to ACh to partial agonist activity at human alpha7 nAChR expressed in Xenopus laevis oocytes assessed as increase in net charge relative to ACh
# In short: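 PNU effectiveness: net-charge response of human α7 nAChR (Xenopus oocytes, −60 mV clamp) to compound co-applied with 10 μM PNU-120596, divided by the response to compound alone. Both responses were normalized to 60 μM ACh controls, with 12 s applications and 181 s washout.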
# [2] = target: T1, Neuronal acetylcholine receptor subunit alpha-7; test: (§1) Silent agonist activity at human alpha7 nAChR expressed in Xenopus laevis oocytes assessed as increase in net charge at 30 uM at -60 mV holding potential treated for 12 secs followed by compound washout for 181 secs in presence of type 2 PAM PNU-120596 by whole cell two electrode voltage-clamp assay relative to ACh
# In short: (§2)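 α7 (human) expressed in Xenopus oocytes, voltage-clamped at −60 mV, Ringer's pH 7.2 with atropine at 2 mL/min. Compound (3, 10 or 30 μM) was co-applied with PNU-120596 for 12 s, then washed out for 181 s. Net charge was expressed relative to the mean of two preceding 60 μM ACh control responses in the same oocyte. Mean ± SEM, at least four oocytes.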
# [3] = target: T1, Neuronal acetylcholine receptor subunit alpha-7; test: Partial agonist activity at human alpha7 nAChR expressed in Xenopus laevis oocytes assessed as increase in peak current amplitude at 30 uM at -60 mV holding potential treated for 12 secs followed by compound washout for 181 secs by whole cell two electrode voltage-clamp assay relative to ACh
# In short: (§3)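 Human α7 nAChR expressed in Xenopus laevis oocytes, two-electrode voltage clamp at −60 mV with 3 M KCl electrodes. Ringer's with atropine, pH 7.2, perfused at 2 mL/min. Compound was applied at 30 μM for 12 s with a 181 s washout. Peak current and net charge were each normalized to the mean of two prior 60 μM ACh controls in the same oocyte; the peak/net-charge ratio was taken. Mean ± SEM, at least four oocytes.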
# [4] = target: T1, Neuronal acetylcholine receptor subunit alpha-7; test: Ratio of partial agonist activity at human alpha7 nAChR expressed in Xenopus laevis oocytes assessed as increase in peak current amplitude relative to ACh to partial agonist activity at human alpha7 nAChR expressed in Xenopus laevis oocytes assessed as increase in net charge relative to ACh; in short: as §3
# [5] = target: T1, Neuronal acetylcholine receptor subunit alpha-7; test: Partial agonist activity at human alpha7 nAChR expressed in Xenopus laevis oocytes assessed as increase in net charge at 30 uM at -60 mV holding potential treated for 12 secs followed by compound washout for 181 secs by whole cell two electrode voltage-clamp assay relative to ACh; in short: as §3
# [6] = target: T1, Neuronal acetylcholine receptor subunit alpha-7; test: as §1, with “3” for “30”; in short: as §2
# [7] = target: T1, Neuronal acetylcholine receptor subunit alpha-7; test: Partial agonist activity at human alpha7 nAChR expressed in Xenopus laevis oocytes at -60 mV holding potential treated for 12 secs followed by compound washout for 181 secs by whole cell two electrode voltage-clamp assay relative to ACh
# [8] = target: T1, Neuronal acetylcholine receptor subunit alpha-7; test: as §1, with “3 to 10” for “30”; in short: as §2
# [9] = target: T1, Neuronal acetylcholine receptor subunit alpha-7; test: Partial agonist activity at human alpha7 nAChR expressed in Xenopus laevis oocytes assessed as increase in net charge at 3 uM at -60 mV holding potential treated for 12 secs followed by compound washout for 181 secs by whole cell two electrode voltage-clamp assay relative to ACh
# In short: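 Human α7 nAChR in Xenopus oocytes under two-electrode voltage clamp at −60 mV, perfused with Ringer's (pH 7.2, atropine) at 2 mL/min. Compound was given alone at 3 μM as a 12 s application followed by 181 s washout. Net-charge response was normalized to the average of two initial 60 μM ACh controls from the same oocyte.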
# [10] = target: T1, Neuronal acetylcholine receptor subunit alpha-7; test: (§4) Antagonist activity at human alpha7 nAChR expressed in Xenopus laevis oocytes assessed as Ach-induced response by measuring residual activity at 30 uM at -60 mV holding potential treated for 12 secs followed by compound washout for 181 secs by whole cell two electrode voltage-clamp assay (Rvb =60%)
# [11] = target: T2, Neuronal acetylcholine receptor; alpha3/beta4 (Homo sapiens) (UniProt P30926+P32297); test: Antagonist activity at human alpha3beta4 nAChR expressed in Xenopus laevis oocytes assessed as inhibition of post-control Ach-induced channel activation at 30 uM at -60 mV holding potential treated for 6 secs followed by compound washout for 241 secs by whole cell two electrode voltage-clamp assay
# [12] = target: T1, Neuronal acetylcholine receptor subunit alpha-7; test: as §4, with “assessed as inhibition of post control Ach-induced response” for “assessed as Ach-induced response”
# [13] = target: T2, Neuronal acetylcholine receptor; alpha3/beta4 (Homo sapiens); test: Antagonist activity at human alpha3beta4 nAChR expressed in Xenopus laevis oocytes assessed as inhibition of Ach-induced channel activation at 30 uM at -60 mV holding potential treated for 6 secs followed by compound washout for 241 secs by whole cell two electrode voltage-clamp assay
# [14] = target: T1, Neuronal acetylcholine receptor subunit alpha-7; test: as §1, with “10” for “30”; in short: as §2
# T1 sequence (P36544 whole entry): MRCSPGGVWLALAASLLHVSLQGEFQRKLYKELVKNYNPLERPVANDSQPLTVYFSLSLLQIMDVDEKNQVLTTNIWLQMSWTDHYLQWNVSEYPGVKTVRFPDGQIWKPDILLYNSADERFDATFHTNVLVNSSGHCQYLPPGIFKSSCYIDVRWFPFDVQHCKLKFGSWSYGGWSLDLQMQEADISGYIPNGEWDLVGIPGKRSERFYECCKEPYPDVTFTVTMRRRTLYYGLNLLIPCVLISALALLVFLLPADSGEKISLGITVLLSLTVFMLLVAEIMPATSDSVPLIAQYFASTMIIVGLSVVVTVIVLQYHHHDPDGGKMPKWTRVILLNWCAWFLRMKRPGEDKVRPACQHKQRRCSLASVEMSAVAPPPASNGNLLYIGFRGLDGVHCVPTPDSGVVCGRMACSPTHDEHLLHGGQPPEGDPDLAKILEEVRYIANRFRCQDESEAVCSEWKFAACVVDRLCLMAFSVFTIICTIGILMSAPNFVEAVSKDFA
Structure (SMILES),Ratio [1],fold change (FC) [2],fold change (FC) [3],Ratio [4],fold change (FC) [5],fold change (FC) [6],EC50 [7] [µM],Activity [8],fold change (FC) [9],Activity [10] [%],inhibition [11],Activity [12] [%],inhibition [13],fold change (FC) [8],Activity [14],Activity [6]
c1cc(-c2noc(CC3CN4CCC3CC4)n2)ccn1 (configuration not stated),36,25.5,0.553,0.79,0.703,–,–,–,–,–,–,–,–,–,–,–
C[N+]12CCC(CC1)C(Cc1nc(-c3cccc(Cl)c3)no1)C2 (configuration not stated),5,0.7,0.293,1.94,0.151,–,–,–,–,–,–,–,–,–,–,–
C[N+]12CCC(CC1)C(Cc1nc(-c3ccncc3)no1)C2 (configuration not stated),55,2.6,0.034,0.72,0.047,–,–,–,–,–,–,–,–,–,–,–
COc1ccc(-c2noc(CC3CN4CCC3CC4)n2)cc1 (configuration not stated),4,1.6,1.98,4.93,0.401,4.4,< 30,–,–,–,–,–,–,–,–,–
Fc1cccc(-c2noc(CC3CN4CCC3CC4)n2)c1 (configuration not stated),2,0.9,2.05,4.47,0.458,–,–,–,–,–,–,–,–,–,–,–
Cc1noc(CC2C[N+]3(C)CCC2CC3)n1 (configuration not stated),100,0.1,0.003,3,0.001,–,–,–,–,–,–,–,–,–,–,–
C[N+]12CCC(CC1)C(Cc1nc(-c3cccnc3)no1)C2 (configuration not stated),81,3.9,0.023,0.48,0.048,–,–,–,–,–,–,–,–,–,–,–
COc1cccc(-c2noc(CC3C[N+]4(C)CCC3CC4)n2)c1 (configuration not stated),14,1.8,0.119,0.92,0.129,–,–,–,–,–,–,–,–,–,–,–
Clc1cccc(-c2noc(CC3CN4CCC3CC4)n2)c1 (configuration not stated),2,0.6,1.2,3.76,0.32,–,–,–,–,–,–,–,–,–,–,–
COc1ccc(-c2noc(CC3C[N+]4(C)CCC3CC4)n2)cc1 (configuration not stated),29,2.2,0.051,0.68,0.075,–,–,Active,–,–,–,–,–,–,–,–
C[N+]12CCC(CC1)C(Cc1nc(-c3ccccc3)no1)C2 (configuration not stated),21,2.4,0.069,0.62,0.112,–,–,–,–,–,–,–,–,–,–,–
c1cncc(-c2noc(CC3CN4CCC3CC4)n2)c1 (configuration not stated),28,13.7,0.867,1.8,0.483,–,–,–,–,–,–,–,–,–,–,–
Cc1cccc(-c2noc(CC3CN4CCC3CC4)n2)c1 (configuration not stated),178,77.3,2.11,4.85,0.434,–,–,–,–,–,–,–,–,–,–,–
c1ccc(-c2noc(CC3CN4CCC3CC4)n2)cc1 (configuration not stated),3,1.7,1.3,2.16,0.602,17.4,< 30,–,–,–,–,–,–,–,–,–
c1coc(-c2noc(CC3CN4CCC3CC4)n2)c1 (configuration not stated),56,32.3,2.14,3.73,0.575,–,< 30,–,0.15,–,–,–,–,–,–,–
C[N+]12CCC(CC1)C(Cc1nc(-c3cccc(C(F)(F)F)c3)no1)C2 (configuration not stated),3,0.1,0.077,2.2,0.035,–,–,–,–,10,inactive,60,Active,–,–,–
FC(F)(F)c1cccc(-c2noc(CC3CN4CCC3CC4)n2)c1 (configuration not stated),2,0.1,0.144,2.62,0.055,–,–,–,–,–,–,–,–,–,–,–
C[N+]12CCC(CC1)C(Cc1nc(-c3cccc(F)c3)no1)C2 (configuration not stated),5,0.3,0.067,1.06,0.063,–,–,–,–,–,–,–,–,–,–,–
C[N+]12CCC(CC1)C(Cc1nc(-c3ccco3)no1)C2 (configuration not stated),1990,27.9,0.01,0.71,0.014,–,–,–,–,–,–,–,–,–,–,–
Brc1cccc(-c2noc(CC3CN4CCC3CC4)n2)c1 (configuration not stated),2,0.5,0.92,3.36,0.274,–,–,–,–,–,–,–,–,–,–,–
C[N+]12CCC(CC1)C(Cc1nc(-c3cccs3)no1)C2 (configuration not stated),2,0.2,0.103,0.81,0.127,–,–,–,–,–,–,–,–,–,–,–
Cc1cccc(-c2noc(CC3C[N+]4(C)CCC3CC4)n2)c1 (configuration not stated),16,1.2,0.079,1.03,0.077,–,–,–,–,–,–,–,–,10.9,inactive,–
COc1cccc(-c2noc(CC3CN4CCC3CC4)n2)c1 (configuration not stated),2,1,1.42,2.77,0.511,–,–,–,–,–,–,–,–,–,–,–
C[N+]12CCC(CC1)C(Cc1nc(-c3cccc(I)c3)no1)C2 (configuration not stated),1,0.3,0.866,3.62,0.239,–,–,–,–,–,–,–,–,–,–,–
Cc1noc(CC2CN3CCC2CC3)n1 (configuration not stated),121,5.1,0.026,0.62,0.042,–,–,–,–,–,–,–,–,–,inactive,inactive
Ic1cccc(-c2noc(CC3CN4CCC3CC4)n2)c1 (configuration not stated),2,0.5,1.21,4.94,0.245,–,–,–,–,–,–,–,–,–,–,–
c1csc(-c2noc(CC3CN4CCC3CC4)n2)c1 (configuration not stated),10,5,2.06,4.06,0.508,13.4,< 30,–,–,–,–,–,–,–,–,–
C[N+]12CCC(CC1)C(Cc1nc(-c3cccc(Br)c3)no1)C2 (configuration not stated),2,0.3,0.44,2.49,0.177,–,–,–,–,–,–,–,–,–,–,–
